From ChEMBL document CHEMBL4017537, “Discovery of a Potent and Specific M. tuberculosis Leucyl-tRNA Synthetase Inhibitor: (S)-3-(Aminomethyl)-4-chloro-7-(2-hydroxyethoxy)benzo[c][1,2]oxaborol-1(3H)-ol (GSK656)” (J Med Chem, 2017)
Values after ≈ are worked out from the molar mass of the structure shown.

How the values were obtained:
[1] = system: Mycobacterium tuberculosis; assay: Antimicrobial activity against Mycobacterium tuberculosis H37Rv; assay type: functional
[2] = system: Mycobacterium tuberculosis; assay: Antimicrobial activity against Mycobacterium tuberculosis H37Rv infected in C57BL/6J mouse assessed as 2 log reduction in bacterial load in lungs administered qd for 8 consecutive days starting on day 1 post infection measured 24 hrs post last dose; assay type: functional
[3] = target: T1, Leucine--tRNA ligase, mitochondrial (Homo sapiens, UniProt Q15031); assay: Inhibition of human N-terminal 6His-tagged mitochondrial LeuRS expressed in Escherichia coli BL21(DE3) assessed as L-[14C]leucine incorporation in to Escherichia coli tRNA after 20 mins by liquid scintillation counting analysis
T1 sequence (Q15031 whole entry): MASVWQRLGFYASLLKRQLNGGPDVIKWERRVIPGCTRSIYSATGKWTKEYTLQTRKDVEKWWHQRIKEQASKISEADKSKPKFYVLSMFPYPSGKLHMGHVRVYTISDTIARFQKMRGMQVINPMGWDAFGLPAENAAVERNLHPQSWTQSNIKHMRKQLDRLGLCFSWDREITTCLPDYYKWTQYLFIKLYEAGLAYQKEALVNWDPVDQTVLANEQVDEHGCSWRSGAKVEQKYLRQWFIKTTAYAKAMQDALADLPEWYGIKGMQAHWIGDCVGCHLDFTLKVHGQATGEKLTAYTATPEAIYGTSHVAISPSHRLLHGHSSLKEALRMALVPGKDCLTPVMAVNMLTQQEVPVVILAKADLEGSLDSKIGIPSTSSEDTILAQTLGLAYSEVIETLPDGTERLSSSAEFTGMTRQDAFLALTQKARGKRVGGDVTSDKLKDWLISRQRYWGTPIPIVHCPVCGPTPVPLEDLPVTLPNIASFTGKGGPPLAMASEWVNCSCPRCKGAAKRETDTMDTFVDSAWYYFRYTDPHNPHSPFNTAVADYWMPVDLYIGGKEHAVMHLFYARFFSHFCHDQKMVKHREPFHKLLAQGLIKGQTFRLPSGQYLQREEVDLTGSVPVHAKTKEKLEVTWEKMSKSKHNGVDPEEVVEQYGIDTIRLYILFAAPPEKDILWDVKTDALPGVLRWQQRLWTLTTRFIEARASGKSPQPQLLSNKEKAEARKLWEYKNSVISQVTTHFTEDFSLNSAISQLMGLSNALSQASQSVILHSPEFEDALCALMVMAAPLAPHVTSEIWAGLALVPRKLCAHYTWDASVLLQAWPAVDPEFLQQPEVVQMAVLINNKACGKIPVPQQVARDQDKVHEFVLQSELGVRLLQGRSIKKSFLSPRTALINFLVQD
Method in brief: (§1)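 N-terminal His6-tagged LeuRS expressed in E. coli BL21(DE3), codon-optimized. 50 mM HEPES-KOH pH 8.0, 30 mM MgCl2, 30 mM KCl, 13 μM L-[14C]leucine, 15 μM tRNA (E. coli total; brewer's yeast for human cytoplasmic enzyme), 0.02% BSA, 1 mM DTT, 30 °C. Inhibitor preincubated 20 min, started with 4 mM ATP, TCA-quenched after 7 min, filtered, scintillation counted; four-parameter logistic IC50.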

cytoplasmic LeuRS = assay: Selectivity index, ratio of EC50 for inhibition of cytoplasmic LeuRS in HepG2 cells assessed as reduction in protein synthesis to MIC for Mycobacterium tuberculosis H37Rv; assay type: toxicity, cell-based; settings: human, read-out: Selectivity Index
Method in brief: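 Ratio of HepG2 protein-synthesis EC50 to MIC against M. tuberculosis H37Rv.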

Leucine--tRNA ligase = target: T2, Leucine--tRNA ligase (Mycobacterium tuberculosis (strain ATCC 25618 / H37Rv), UniProt P9WFV1); assay: Inhibition of Mycobacterium tuberculosis H37Rv N-terminal 6His-tagged LeuRS expressed in Escherichia coli BL21(DE3) assessed as L-[14C]leucine incorporation in to Escherichia coli tRNA after 20 mins by liquid scintillation counting analysis; method in brief: as §1
T2 sequence (P9WFV1 whole entry): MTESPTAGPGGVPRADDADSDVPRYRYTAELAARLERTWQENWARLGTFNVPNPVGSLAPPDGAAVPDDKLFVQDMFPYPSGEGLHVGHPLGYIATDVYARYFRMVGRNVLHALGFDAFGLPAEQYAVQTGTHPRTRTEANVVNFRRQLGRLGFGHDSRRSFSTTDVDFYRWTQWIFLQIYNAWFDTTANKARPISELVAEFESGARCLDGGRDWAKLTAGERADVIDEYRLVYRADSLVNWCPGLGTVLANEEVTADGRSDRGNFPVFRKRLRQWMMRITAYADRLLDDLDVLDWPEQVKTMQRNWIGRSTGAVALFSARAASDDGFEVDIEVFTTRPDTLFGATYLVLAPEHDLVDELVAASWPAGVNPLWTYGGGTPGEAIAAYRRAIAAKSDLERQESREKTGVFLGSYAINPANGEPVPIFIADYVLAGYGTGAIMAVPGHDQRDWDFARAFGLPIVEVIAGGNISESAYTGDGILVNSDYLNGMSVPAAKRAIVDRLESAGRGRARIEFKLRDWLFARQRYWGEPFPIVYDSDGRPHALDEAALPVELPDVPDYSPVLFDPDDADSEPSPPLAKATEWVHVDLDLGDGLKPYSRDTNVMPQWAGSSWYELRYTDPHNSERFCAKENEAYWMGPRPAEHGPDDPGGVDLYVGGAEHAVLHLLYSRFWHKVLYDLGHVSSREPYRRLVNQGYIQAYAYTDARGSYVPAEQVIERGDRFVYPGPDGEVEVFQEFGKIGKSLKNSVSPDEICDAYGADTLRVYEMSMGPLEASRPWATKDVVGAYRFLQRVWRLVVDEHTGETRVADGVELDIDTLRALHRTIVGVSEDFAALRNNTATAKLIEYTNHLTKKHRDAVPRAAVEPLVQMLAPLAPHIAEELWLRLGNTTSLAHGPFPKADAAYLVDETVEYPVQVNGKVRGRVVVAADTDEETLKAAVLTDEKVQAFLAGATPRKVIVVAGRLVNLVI

[4] = target: Leucine--tRNA ligase, cytoplasmic (Homo sapiens, UniProt Q9P2J5); assay: Inhibition of cytoplasmic LeuRS in human HepG2 cells assessed as reduction in protein synthesis preincubated for 48 hrs followed by L-[14C]leucine addition measured after 3 hrs by liquid scintillation counting analysis; assay type: cell-based
Method in brief: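 HepG2 cells in DMEM/10% FCS, 3000 cells/well, exposed to compound dilutions (0.5% DMSO final) for 48 h at 37 °C. Medium then replaced with fresh medium containing 0.5 μCi L-[14C]leucine and the same compound levels for 3 h. Cells trypsinised, precipitated in ice-cold 20% TCA, filtered, washed, scintillation counted; curve-fit EC50; mean of at least duplicates.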

HepG2 = assay: Cytotoxicity against human HepG2 cells assessed as reduction in cell viability after 48 hrs by CellTiter-Glo assay; assay type: cell-based; settings: HepG2, 48 h
Method in brief: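 HepG2 cells seeded at 10 000/well in EMEM with 5% FCS and 2 mM glutamine. After 24 h, ten 1:2 serial compound dilutions (0.5% DMSO final) added in duplicate for 48 h. Read-out by CellTiter-Glo luminescence per table footnote; the method text also describes resazurin fluorescence (ex 515/em 590 nm). Sigmoidal variable-slope fit.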

Chain of Leucine--tRNA ligase, cytoplasmic (Q9P2J5 whole entry): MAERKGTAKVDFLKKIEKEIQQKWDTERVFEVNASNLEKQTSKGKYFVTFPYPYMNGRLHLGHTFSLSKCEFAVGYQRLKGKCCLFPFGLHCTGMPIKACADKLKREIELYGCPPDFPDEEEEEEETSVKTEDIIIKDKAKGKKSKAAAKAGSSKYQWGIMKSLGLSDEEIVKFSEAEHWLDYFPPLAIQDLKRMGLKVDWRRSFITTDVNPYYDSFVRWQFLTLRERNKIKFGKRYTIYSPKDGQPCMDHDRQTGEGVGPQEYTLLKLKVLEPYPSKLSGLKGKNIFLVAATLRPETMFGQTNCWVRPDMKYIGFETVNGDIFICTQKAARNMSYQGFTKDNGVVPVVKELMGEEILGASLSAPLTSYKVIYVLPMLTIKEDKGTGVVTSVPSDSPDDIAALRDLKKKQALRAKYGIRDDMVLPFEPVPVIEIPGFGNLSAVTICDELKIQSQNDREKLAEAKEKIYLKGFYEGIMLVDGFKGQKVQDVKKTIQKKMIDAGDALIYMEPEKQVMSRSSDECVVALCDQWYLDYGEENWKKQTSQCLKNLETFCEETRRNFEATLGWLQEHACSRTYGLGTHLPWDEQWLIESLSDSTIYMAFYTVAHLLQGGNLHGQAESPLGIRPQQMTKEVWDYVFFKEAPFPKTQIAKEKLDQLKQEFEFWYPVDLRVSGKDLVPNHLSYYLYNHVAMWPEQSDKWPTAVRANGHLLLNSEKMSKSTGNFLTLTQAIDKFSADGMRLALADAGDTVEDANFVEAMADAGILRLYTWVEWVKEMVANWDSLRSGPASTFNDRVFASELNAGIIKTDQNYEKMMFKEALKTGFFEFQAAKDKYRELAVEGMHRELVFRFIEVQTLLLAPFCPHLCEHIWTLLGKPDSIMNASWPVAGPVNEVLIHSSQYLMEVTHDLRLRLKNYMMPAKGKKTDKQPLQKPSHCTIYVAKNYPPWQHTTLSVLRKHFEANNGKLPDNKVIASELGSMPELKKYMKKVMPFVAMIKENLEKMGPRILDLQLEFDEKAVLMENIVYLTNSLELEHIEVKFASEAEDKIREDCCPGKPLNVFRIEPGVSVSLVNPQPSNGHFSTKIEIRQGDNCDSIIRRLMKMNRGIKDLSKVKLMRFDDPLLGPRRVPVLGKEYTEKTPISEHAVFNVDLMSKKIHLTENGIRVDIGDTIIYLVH

For `Cl.NC[C@H]1OB(O)c2c(OCCO)ccc(Cl)c21`, the MIC [1] was 0.08 µM, the ED99 [2] was 0.4 mg/kg and the IC50 [3] was greater than 300 µM. It also gave a selectivity ratio (cytoplasmic LeuRS) of 1710, an IC50 (Leucine--tRNA ligase) of 0.2 µM and an EC50 [4] of 137 µM. For the same compound, the EC50 (HepG2) was 381 µM.
In the case of `CCOc1ccc(Br)c2c1B(O)O[C@@H]2CN`, the MIC [1] is reported as 0.1 µM (≈ 0.0286 µg/mL), the ED99 [2] is reported as less than 1 mg/kg and the IC50 [3] is reported as greater than 300 µM. It also gave a selectivity ratio (cytoplasmic LeuRS) of 305, an IC50 (Leucine--tRNA ligase) of 0.075 µM and an EC50 [4] of 30.5 µM. For the same compound, the EC50 (HepG2) was 47.1 µM.
